# The list is not random: actives were taken first. Their share in the collection is about 1.7%.
# ARNT-TACC3 inh: disrupts binding between human ARNT and TACC3 | AID 623870 | actives 0.66% (n = 390,000) | Q9Y6A5 | AlphaScreen His-ARNT PAS-B/GST-TACC3 binding, luminescence; TACC3 fragment carries E629A point mutation | inhibition, % at 9.99 µM;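 active means mean inhibition of replicates at least 50% and at least half of replicates each reaching 50%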;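 further: 0% = complete ARNT plus TACC3 wells and 100% = ARNT alone without TACC3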
# miR122 inh: inhibitors of miR-122 in Huh7 cells; Huh7 miR-122 Renilla luciferase sensor, 48 h; neutral wells = 0, positive control = 100; activation (reporter increase), % at 12.5 µM; actives 0.3% (n = 340,000); AID 602342;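 active means mean replicate activation score at least 90 and every replicate individually at or above 90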;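 further: higher luciferase means less miR-122 activity so hits act as miR-122 inhibitors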
# CAL PDZ FP-1: blocks peptide binding to the human CAL PDZ domain. Q9HD26. purified CAL PDZ, TMR-peptide fluorescence polarization, 1 h. inhibition, % at 24.9 µM. actives 0.92% (n = 300,000). AID 602252;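 active means mean inhibition of at least 30% with at least half of replicates also reaching 30%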;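 further: 0% = DMSO neutral control and 100% = excess unlabeled competitor peptide PRC23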
# PGC1a acetyl inh: lowers PGC1a acetylation signal in U2OS cells | AlphaScreen anti-acetyl-lysine; with virally co-expressed GCN5 acetyltransferase | inhibition, % at 15.6 µM | actives 0.17% (n = 350,000);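 active means every replicate shows inhibition of at least 40%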;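 further: 0% = neutral control wells and 100% = positive control wells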
# CFTR F508del cor: CFTR F508del correction in bronchial cells; activity (quench increase), % at 7.58 µM; actives 0.36% (n = 350,000); CFBE cells, YFP halide quenching; stimulated with forskolin plus potentiator P3; % fluorescence drop versus neutral controls;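 active means mean added fluorescence quench of at least 8% versus neutral control, with both replicates also reaching 8%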;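 further: cells transiently co-express mutant CFTR-F508del with the halide-sensitive YFP; corrector assay measuring rescue of mutant channel to the surface after 24 h compound exposure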
# CAL PDZ FP-2: blocks peptide binding to human CAL PDZ domain. Q9HD26. purified CAL PDZ, TMR-peptide fluorescence polarization, 1 h. inhibition, % at 20 µM. actives 0.02% (n = 330,000). AID 504414;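 active means highest replicate inhibition of at least 40%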;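 further: plate controls were DMSO neutral control wells for no effect and unlabeled competitor peptide control wells for full effect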
#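 Material: tagged CAL PDZ domain; buffer or medium: 25 mM sodium phosphate pH 7.4, 150 mM NaCl, TCEP, IgG, Thesit; compound dosing: single point, 20 µM; schedule: 1 h incubation at room temperature before polarization reading; measured by: FP readout, S and P plane fluorescence; read-out basis: percent inhibition from loss of millipolarization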
# ARNT Alpha ctr: counter-screen for ARNT/TACC3 inhibitors: AlphaScreen artifacts; shares compounds with ARNT-TACC3 inh; His-ARNT PASB-GST AlphaScreen artifact counter-screen, luminescence; AC50, µM (titrated, usually from 68 µM), for inactives: at the top dose activity change, negative = signal decrease; actives 50% (n = 1,200); AID 651705;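 active means every separate test run was called active for a drop in luminescence, with AC50 within twice the top valid dose, actives reach about 71 µM in these data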
# * marks the source's active call; other numbers are inactive results; x = not tested or not shown; [ ] = remark or other dose.
SMILES,ARNT-TACC3 inh,miR122 inh,CAL PDZ FP-1,PGC1a acetyl inh,CFTR F508del cor,CAL PDZ FP-2,ARNT Alpha ctr
COc1ccc(NC(=O)N[C@@H]2CC[C@H](CCn3cc(-c4ccccn4)nn3)O[C@H]2CO)cc1,59*,-7[16.7 µM],x,2,1,x,50µM*
O=[N+]([O-])c1cc2c(cc1/C=N/n1c(-c3ccccc3)n[nH]c1=S)OCO2,-2,5,-2,3,x,0,x
COc1ccc(C(=O)Nc2ccc3c(c2)C(=O)N(C)C[C@H](OC)[C@H](C)CN[C@H](C)CO3)cc1,-6,-7[16.7 µM],x,2,0,x,x
CC(=O)NC(c1ccc2ccccc2c1)c1ccc2cccnc2c1O (stereo not given),62*,x,1,x,13*,-2,15µM*
CC(C)C(=O)NC(c1cccc([N+](=O)[O-])c1)c1ccc2cccnc2c1O (stereo not given),63*,-41,-2,28,-12,-2,17µM*
Nc1nc(O)c(N=Nc2ccc(S(N)(=O)=O)cc2)c(=O)[nH]1,x,x,x,x,-1,x,x
O=C(NCC1CCCO1)C(=O)N/N=C/c1ccc(O)c(Cl)c1 (stereo not given),-1,-1,7,-5,-2,0,x
OC[C@H]1O[C@@H](n2cnc3c(Nc4ccccc4)ncnc32)[C@H](O)[C@@H]1O,-4,2,-1,0,2,0,x
O=C(N[C@@H]1C=C[C@@H](CC(=O)N2CCCCC2)O[C@@H]1CO)c1cccc(F)c1,x,x,x,-9,0,x,x
CCCNC(=O)[C@@H]1[C@@H](CO)[C@@H]2Cn3c(ccc(-c4cccc(F)c4)c3=O)[C@@H]2N1C(=O)CC,2,0[16.7 µM],x,-2,1,x,x
Cc1cc2oc(=O)cc(-c3cc4ccccc4o3)c2cc1O,-3,-1,-11,x,0,-3,x
C[C@H]1Cn2cnc(C(=O)Nc3ccc(CNC(=O)OC(C)(C)C)cc3)c2C(=O)N1,x,-5,x,x,4,x,x
O=C(Cn1nc(-c2ccccc2)c2ccccc2c1=O)Nc1ccc(O)cc1,-8,-2,7,-5,-1,-1,x
CCc1nnc(NC(=O)c2ccc(OC)cc2OC)s1,-2,-5,-2,x,x,-3,x
O=C(c1ccc(NC2=NC3CS(=O)(=O)CC3S2)cc1)N1CCN(c2ccccc2)CC1 (stereo not given),-3,x,2,x,-5,-1,x
COCC(=O)N(C)C[C@@H]1Oc2cc(-c3ccccc3F)ccc2S(=O)(=O)N([C@H](C)CO)C[C@@H]1C,-3,-11[16.7 µM],x,1,1,x,x
CC(=O)NC(c1ccc(Cl)cc1Cl)c1ccc2cccnc2c1O (stereo not given),66*,x,-1,x,10*,-1,22µM*
CCOC(=O)C1CCN(C(=O)COC(=O)c2ccc([N+](=O)[O-])o2)CC1,33*,-6,2,5,0,1,-11%
CCc1ccc(N2CC(C(=O)Nc3ccccc3F)CC2=O)cc1 (stereo not given),0,0,-3,-1,x,-2,x
Cc1ccc(NC(=O)CN(C)CC(=O)NC2CCCc3ccccc32)cc1 (stereo not given),10,-4,-4,-2,1,-2,x
O=C(Nc1ccc(F)cc1)N1C[C@@H]2[C@H](c3ccccc31)[C@H](CO)N2C(=O)c1cccnc1,1,14[16.7 µM],x,7,3,x,x
CCC(=O)N1C[C@@H](C)[C@H](OC)CN(C)C(=O)c2ccc(NC(=O)c3ccccc3)cc2OC[C@H]1C,0,x,x,-3,0,x,x
O=C(N[C@H]1CC[C@@H](CCn2cc(-c3ccccn3)nn2)O[C@H]1CO)c1ccc(F)cc1,60*,x,x,-8,1,x,43µM*
O=c1c(N2CCOCC2)coc2ccccc12,-10,x,-1,x,1,-3,x
CCOC(=O)Cc1csc(SCC(=O)Nc2ccc3[nH]c(=O)[nH]c3c2)n1,x,-7,-5,-4,-1,0,x
SMILES,ARNT-TACC3 inh,miR122 inh,CAL PDZ FP-1,PGC1a acetyl inh,CFTR F508del cor,CAL PDZ FP-2,ARNT Alpha ctr
COC(=O)c1[nH]c2cc(OC)c(OC)cc2c1NC(=O)Oc1ccccc1,35*,-7,14,-5,x,x,-8%
CO[C@@H]1CC[C@H]2CCOc3ccc(C#N)cc3C(=O)N(C)C[C@@H](OC)[C@@H](C)C(=O)N(C)C[C@H]1O2,-8,x,x,x,x,x,x
COc1ccccc1NC(=O)c1cc(S(=O)(=O)N2CCCC2)cn1C,-2,-8,x,18,0,0,x
COc1ccc(NC(=O)N[C@H]2CC[C@@H](CCNC(=O)Nc3cc(F)ccc3F)O[C@@H]2CO)cc1,x,x,x,-3,-1,x,x
Cc1cccc(C(=O)Nc2nnc(-c3cccnc3)o2)c1,59*,x,-3,-2,2,-1,-35%
CCSc1nnc(NC(=O)c2ccccn2)s1,52*,2,-2,4,x,-3,31µM*
c1c[nH]c(CN2CCN(Cc3ncc[nH]3)CC2)n1,53*,x,0,2,1,0,-3%
CCCN(C(=O)Cc1nc(N)n[nH]1)C1(C(=O)Nc2ccccc2C)CCCCC1,50*,-4,-3,10,x,x,-13%
COc1cc(/C=N/NC(=O)CCN2CCN(c3ccccc3)CC2)cc(OC)c1OC,38*,x,1,x,1,0,56µM*
CO[C@@H]1CN(C)C(=O)c2cc(NC(=O)C3CC3)ccc2OC[C@@H](C)N(C)C[C@@H]1C,-7,x,x,4,1,x,x
O=c1[nH]c(N2CCOCC2)cc2ccccc12,41*,-4,-3,8,2,0,-8%
O=C(N/N=C/c1c(O)ccc2ccccc12)c1ccc(CO)nc1,59*,x,-9,x,14*,-2,67µM*
Cc1[nH][nH]c(=O)c1C(c1ccc(Cl)cc1)c1c(C)[nH][nH]c1=O,18*,2,-3,13,2,-1,5%
C[C@@H]1CCCCO[C@@H](CN(C)C(=O)C2CCCCC2)[C@H](C)CN([C@H](C)CO)C(=O)c2cc(NC(=O)C3CCCCC3)ccc2O1,-12,-16[16.7 µM],x,2,-2,x,x
N#C[C@H]1[C@H](c2ccccc2)[C@H](CO)N1C(=O)CN1CCOCC1,-2,x,x,5,-2,x,x
O=C(Oc1ccc(Cl)c2cccnc12)c1cccnc1,69*,-4,52*,3,-12,x,50µM*
COc1ccc(S(=O)(=O)N(C)C[C@@H]2Oc3ccc(NC(=O)Nc4ccc(C(F)(F)F)cc4)cc3C(=O)N([C@@H](C)CO)C[C@@H]2C)cc1,-1,-7[16.7 µM],x,5,1,x,x
O=C(N[C@H]1CC[C@@H](CCn2cc(-c3ccccn3)nn2)O[C@@H]1CO)c1ccc(F)cc1,112*,x,x,0,-1,x,45µM*
COc1cccc(/C=N/Nc2nc3ccccc3[nH]2)c1O,58*,-24,4,14,-3,-1,-42%
Cc1cc(C(=O)Nc2cccc3c2O[C@@H](CN(C)C(=O)Nc2ccc(F)cc2)[C@@H](C)CN([C@@H](C)CO)C3=O)n(C)n1,-2,-12[16.7 µM],x,5,-3,x,x

# Bioassay records: PubChem BioAssay, Broad Institute
